Laboratory results from ChEMBL document CHEMBL4425122, “Discovery of 1-(1H-Pyrazolo[4,3-c]pyridin-6-yl)urea Inhibitors of Extracellular Signal-Regulated Kinase (ERK) for the Treatment of Cancers” (J Med Chem, 2016).

How the values were obtained:
Cytochrome P450 3A4 = Cytochrome P450 3A4 (Homo sapiens, UniProt P08684); assay: Inhibition of CYP3A4 (unknown origin); type: ADME
[1] = molecular target: Voltage-gated inwardly rectifying potassium channel KCNH2 (Homo sapiens, UniProt Q12809); assay: Inhibition of human ERG
Sequence of Voltage-gated inwardly rectifying potassium channel KCNH2 (Q12809 whole entry): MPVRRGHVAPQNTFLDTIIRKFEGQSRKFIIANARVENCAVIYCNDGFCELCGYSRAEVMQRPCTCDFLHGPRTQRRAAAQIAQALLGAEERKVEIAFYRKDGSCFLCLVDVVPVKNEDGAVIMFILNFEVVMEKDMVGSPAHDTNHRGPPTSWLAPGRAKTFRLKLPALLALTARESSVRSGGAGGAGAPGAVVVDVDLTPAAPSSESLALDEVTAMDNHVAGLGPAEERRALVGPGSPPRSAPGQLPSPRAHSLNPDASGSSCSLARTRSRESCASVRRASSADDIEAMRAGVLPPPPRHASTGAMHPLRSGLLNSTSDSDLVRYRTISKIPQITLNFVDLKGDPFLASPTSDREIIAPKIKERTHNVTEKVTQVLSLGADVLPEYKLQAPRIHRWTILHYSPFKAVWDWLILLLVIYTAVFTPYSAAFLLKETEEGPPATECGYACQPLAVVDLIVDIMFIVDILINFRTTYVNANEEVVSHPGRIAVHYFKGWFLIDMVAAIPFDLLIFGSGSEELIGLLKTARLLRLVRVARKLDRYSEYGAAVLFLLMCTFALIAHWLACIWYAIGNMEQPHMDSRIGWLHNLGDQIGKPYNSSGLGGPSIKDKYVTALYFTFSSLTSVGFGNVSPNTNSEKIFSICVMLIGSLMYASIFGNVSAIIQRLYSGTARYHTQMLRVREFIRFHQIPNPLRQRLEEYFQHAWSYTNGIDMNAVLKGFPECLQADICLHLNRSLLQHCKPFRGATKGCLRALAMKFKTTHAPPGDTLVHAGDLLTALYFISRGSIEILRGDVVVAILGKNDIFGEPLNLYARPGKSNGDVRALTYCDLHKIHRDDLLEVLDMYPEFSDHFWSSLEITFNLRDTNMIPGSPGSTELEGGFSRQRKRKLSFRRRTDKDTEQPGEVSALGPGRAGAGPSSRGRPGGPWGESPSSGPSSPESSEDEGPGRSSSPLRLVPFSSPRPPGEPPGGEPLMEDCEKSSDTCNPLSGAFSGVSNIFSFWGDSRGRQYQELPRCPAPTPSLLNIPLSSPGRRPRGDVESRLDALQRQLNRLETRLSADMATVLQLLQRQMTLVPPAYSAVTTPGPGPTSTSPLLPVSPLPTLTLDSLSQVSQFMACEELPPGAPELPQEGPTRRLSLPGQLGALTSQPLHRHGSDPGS

[2] = molecular target: Mitogen-activated protein kinase 1 (Homo sapiens, UniProt P28482); assay: Inhibition of human ERK2 preincubated for 15 mins followed by addition of IMAP peptide substrate and ATP measured after 60 mins by IMAP-FP assay
Sequence of Mitogen-activated protein kinase 1 (Homo sapiens, UniProt P28482) (P28482 whole entry): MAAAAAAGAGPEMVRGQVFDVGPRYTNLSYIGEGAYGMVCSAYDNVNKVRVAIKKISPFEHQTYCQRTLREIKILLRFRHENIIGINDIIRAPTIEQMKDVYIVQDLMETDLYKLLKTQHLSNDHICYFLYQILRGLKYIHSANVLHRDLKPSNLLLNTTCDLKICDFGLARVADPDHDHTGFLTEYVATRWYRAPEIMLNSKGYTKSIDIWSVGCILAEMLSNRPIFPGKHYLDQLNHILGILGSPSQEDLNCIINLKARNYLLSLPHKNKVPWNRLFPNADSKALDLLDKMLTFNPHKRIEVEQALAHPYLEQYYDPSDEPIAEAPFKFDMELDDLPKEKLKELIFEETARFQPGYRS
Outline: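 Final: 0.5 nM hERK2, 900 nM unlabeled + 80 nM labeled peptide, 30 µM ATP; 60 min, quenched with IMAP beads in binding buffer with 24 mM NaCl, read by fluorescence polarization after 60 min.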

[3] = Inhibition of ERK in human A375SM cells harboring BRAF V600E mutant assessed as inhibition of RSK phosphorylation measured after 4 hrs by mesoscale electrochemiluminescent sandwich assay; type: cell-based; conditions: A375-SM
Outline: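 A375SM (BRAF V600E melanoma) cells, 10,000 per well, treated 4 h; lysed 20 min at 4 °C in Tris/NaCl/EGTA/EDTA/Triton/NaF buffer with protease and phosphatase inhibitors. Lysate captured with biotin anti-RSK1 on streptavidin MSD plate, detected with SULFO-TAG anti-pRSK (pThr359/Ser363) overnight at 4 °C; electrochemiluminescence read. IC50 from 11-point titration.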

[4] = Inhibition of ERK human A375 cells assessed as inhibition of RSK phosphorylation measured after 4 hrs by mesoscale electrochemiluminescent sandwich assay; conditions: A-375, 4 h
Homo sapiens [5] = species: Homo sapiens; assay: Selectivity ratio, ratio of IC50 for human ERK2 to IC50 for MEK1 (unknown origin)
Homo sapiens [6] = species: Homo sapiens; assay: Selectivity ratio, ratio of IC50 for human ERK2 to IC50 for RAF1 (unknown origin)
[7] = molecular target: Mitogen-activated protein kinase 1 (Mus musculus, UniProt P63085); assay: Inhibition of mouse ERK2 preincubated for 15 mins followed by addition of IMAP peptide substrate and ATP measured after 60 mins by IMAP-FP assay
Sequence of Mitogen-activated protein kinase 1 (Mus musculus, UniProt P63085) (P63085 whole entry): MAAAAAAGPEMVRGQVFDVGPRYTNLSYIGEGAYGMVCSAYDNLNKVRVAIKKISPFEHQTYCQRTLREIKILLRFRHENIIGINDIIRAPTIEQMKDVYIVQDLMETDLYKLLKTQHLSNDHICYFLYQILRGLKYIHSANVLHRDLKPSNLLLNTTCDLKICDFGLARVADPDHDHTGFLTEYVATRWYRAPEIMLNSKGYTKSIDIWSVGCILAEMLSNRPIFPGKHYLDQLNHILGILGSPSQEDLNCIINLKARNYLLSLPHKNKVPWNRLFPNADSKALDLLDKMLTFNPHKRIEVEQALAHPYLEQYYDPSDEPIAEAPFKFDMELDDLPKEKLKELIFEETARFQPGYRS

Homo sapiens [8] = species: Homo sapiens; assay: Selectivity ratio, ratio of IC50 for human ERK2 to IC50 for COT (unknown origin)
Homo sapiens [9] = species: Homo sapiens; assay: Selectivity ratio, ratio of IC50 for human ERK2 to IC50 for BRAF (unknown origin)

Sequence of Cytochrome P450 3A4 (P08684 whole entry): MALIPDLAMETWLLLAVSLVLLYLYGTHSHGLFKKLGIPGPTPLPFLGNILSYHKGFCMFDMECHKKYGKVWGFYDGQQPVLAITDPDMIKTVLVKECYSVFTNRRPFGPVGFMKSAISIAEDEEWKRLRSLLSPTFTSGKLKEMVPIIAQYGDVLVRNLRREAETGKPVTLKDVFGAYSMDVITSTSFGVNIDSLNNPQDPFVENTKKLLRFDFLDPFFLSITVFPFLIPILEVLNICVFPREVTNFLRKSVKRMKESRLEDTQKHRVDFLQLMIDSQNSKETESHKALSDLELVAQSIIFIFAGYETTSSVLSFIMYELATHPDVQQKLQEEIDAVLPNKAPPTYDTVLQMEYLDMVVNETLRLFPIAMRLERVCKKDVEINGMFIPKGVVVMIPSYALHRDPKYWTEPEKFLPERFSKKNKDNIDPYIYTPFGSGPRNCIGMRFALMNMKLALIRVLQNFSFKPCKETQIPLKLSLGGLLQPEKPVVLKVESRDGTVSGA

IC50 [2]	IC50 [3]	Structure (SMILES)	other results
0.9 nM	220 nM	Cc1cc(-c2n[nH]c3cc(NC(=O)NCc4ccccc4)ncc23)ccn1	Ratio IC50 (Homo sapiens [5]): < 100; Ratio IC50 (Homo sapiens [6]): < 100; IC50 [7]: 0.2 nM; Ratio IC50 (Homo sapiens [8]): < 100; Ratio IC50 (Homo sapiens [9]): < 100
	> 10000 nM	Cc1cc(-c2n[nH]c3cc(NC(=O)Nc4ccccc4)ncc23)ccn1	

Further lines, the molecule ahead of its results:

Structure (SMILES)	IC50 [2]	IC50 [3]	other results
C[C@@H](NC(=O)Nc1cc2[nH]nc(-c3ccnc(F)c3)c2cn1)c1ccccc1	0.3 nM	97 nM	IC50 (Cytochrome P450 3A4): 29000 nM; IC50 [1]: > 20000 nM
Cc1cc(-c2n[nH]c3cc(Nc4ncc(-c5ccccc5)s4)ncc23)ccn1	> 3000 nM		
C[C@@H](NC(=O)Nc1cc2[nH]nc(-c3ccc(F)cc3)c2cn1)c1ccccc1	0.8 nM	360 nM	
COc1cc(-c2n[nH]c3cc(NC(=O)N[C@H](C)c4ccccc4)ncc23)ccn1	0.9 nM	300 nM	
Cc1cc(-c2n[nH]c3cc(NC(=O)N[C@@H](C)c4ccccc4)ncc23)ccn1			IC50 [4]: 1800 nM
Cc1cc(-c2n[nH]c3cc(NC(=O)NC4CCc5ccccc54)ncc23)ccn1 (stereo unspecified)	5 nM	750 nM	
Cc1cc(-c2n[nH]c3cc(NC(=O)OCc4ccccc4)ncc23)ccn1			IC50 [7]: > 3000 nM
Cc1cc(-c2n[nH]c3cc(NC(=O)NCCc4ccccc4)ncc23)ccn1			IC50 [4]: 110 nM
C[C@@H](NC(=O)Nc1cc2[nH]nc(-c3cnn(C)c3)c2cn1)c1ccccc1	0.3 nM	110 nM	IC50 (Cytochrome P450 3A4): 380 nM; IC50 [1]: > 20000 nM
